Measurements taken from ChEMBL document CHEMBL1124442, “Potential antitumor agents. 58. Synthesis and structure-activity relationships of substituted xanthenone-4-acetic acids active against the colon 38 tumor in vivo” (1989).
Calls of active or inactive are those of the source.

Tests used:
[1] = Activity against colon adenocarcinoma C38 tumor in mice, after intraperitoneal administration at optimal dose; format: functional, Mus musculus
Method in brief: (§1)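 Colon 38 fragments implanted subcutaneously and grown to 4–8 mm diameter. Single intraperitoneal dose of the sodium salt in 0.2 mL water, escalated at 1.5-fold intervals up to 750 mg/kg or the toxic limit, with at least three mice per dose. Optimal dose is the highest dose with no acute deaths within 24 h. Tumors excised at 24 h, fixed in formalin and stained with H&E. Sections scored against controls: + = 50–90% hemorrhagic necrosis, ++ = >90%.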

[2] = Inhibition of colon adenocarcinoma C38 tumor growth in mice, intraperitoneal administration; format: functional, Mus musculus; method in brief: as §1
P388 [3] = experiment: Inhibition of 10e6 P388 leukemic cells in mice, intraperitoneal administration; format: functional, Mus musculus
Method in brief: (§2)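 10⁶ P388 leukemia cells injected intraperitoneally. Drug given intraperitoneally as the sodium salt in 0.2 mL water on days 1, 5 and 9; optimal dose is in mg/kg per day. ILS is the mean percent increase in lifespan over untreated tumor-bearing controls, with ≥20% considered significant. NA means no activity at any dose up to toxic levels.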

P388 [4] = experiment: The average percentage increase in the lifespan of P388 leukemic mice, when compound was administered intraperitoneally; NA is Not Active.; format: functional, cell-based; conditions: Mus musculus; method in brief: as §2
P388 [5] = experiment: The average percentage increase in the lifespan of P388 leukemic mice, when compound was administered intraperitoneally; NA is Not active; format: functional, cell-based; conditions: Mus musculus; method in brief: as §2
[6] = Activity against colon adenocarcinoma C38 tumor in mice, after intraperitoneal administration at optimal dose and value ranges from 50 -90 %; format: functional, Mus musculus; method in brief: as §1
P388 [7] = experiment: The average percentage increase in the lifespan of P388 leukemic mice, when compound was administered intraperitoneally; format: functional, Mus musculus
Method in brief: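 Mice received 10⁶ P388 leukemia cells ip. Drug was given ip as the sodium salt in 0.2 mL water on days 1, 5 and 9, with doses in mg/kg/day up to toxic levels. ILS is the average percentage increase in lifespan over untreated tumor-bearing controls, and values of ≥20% were taken as significant.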

[8] = Ability of compound (330 mg/kg, single dose) to inhibit growth of Sc colon 38 tumor cells in mice; format: functional, Mus musculus
Method in brief: (§3)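 Mice carrying palpable subcutaneous colon 38 tumors, randomized in groups of five. Drug given intraperitoneally in aqueous solution, either as a single dose or as two equal doses 7 days apart. Major and minor tumor axes measured twice weekly from the start of treatment. Volume taken as 0.52x²y. Growth delay in days is relative to untreated controls.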

P388 [9] = experiment: The average percentage increase in the lifespan of P388 leukemic mice, when compound was administered intraperitoneally; NA means not active.; format: functional, cell-based; conditions: Mus musculus; method in brief: as §2
[10] = Ability of compound (220 mg/kg, q7dx2) to inhibit growth of Sc colon 38 tumor cells in mice; format: functional, Mus musculus; method in brief: as §3
P388 [11] = experiment: The average percentage increase in the lifespan of P388 leukemic mice, when compound was administered intraperitoneally; NA means not active; format: functional, cell-based; conditions: Mus musculus; method in brief: as §2
[12] = Activity against colon adenocarcinoma C38 tumor in mice, after intraperitoneal administration at optimal dose.; format: functional, Mus musculus; method in brief: as §1
[13] = Ability of compound (45 mg/kg, q7dx2) to inhibit growth of Sc colon 38 tumor cells in mice; format: functional, Mus musculus; method in brief: as §3
[14] = Ability of compound (100 mg/kg, single dose) to inhibit growth of Sc colon 38 tumor cells in mice; format: functional, Mus musculus; method in brief: as §3
P388 [15] = experiment: Optimal dose that inhibits growth of 10e6 P388 leukemic cells in mice, after intraperitoneal administration of the compound; format: functional, Mus musculus; method in brief: as §2
[16] = Ability of compound (65 mg/kg, q4dx3) to inhibit growth of Sc colon 38 tumor cells in mice; format: functional, Mus musculus
Method in brief: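 Subcutaneously implanted colon 38 fragments were grown to 4–8 mm diameter. Mice with palpable tumors were randomized in groups of five and dosed ip with drug in aqueous solution; q4d×3 means three equal doses 4 days apart. Major and minor tumor axes were measured twice weekly from the start of treatment. Volume was calculated as 0.52x²y, and growth delay in days was derived against untreated controls.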

Row | SMILES | Activity [1] | Optimal dose [2] | Optimal dose (P388 [3]) | ILS (P388 [4]) | Activity [6] | other results
1 | Cc1cccc2oc3c(CC(=O)O)cccc3c(=O)c12 | <50% | 330 mg/kg | 150 mg/kg | No activity | – | –
2 | O=C(O)Cc1cccc2c(=O)c3cc([N+](=O)[O-])ccc3oc12 | <50% | 500 mg/kg | 225 mg/kg | – | – | ILS (P388 [5]): inactive
3 | O=C(O)Cc1cccc2c(=O)c3cc(Cl)ccc3oc12 | – | 500 mg/kg | 150 mg/kg | No activity | 50% | –
4 | O=C(O)Cc1cccc2c(=O)c3cccc([N+](=O)[O-])c3oc12 | – | 220 mg/kg | 150 mg/kg | – | – | ILS (P388 [5]): inactive
5 | Cc1ccc2c(=O)c3cccc(CC(=O)O)c3oc2c1 | – | 220 mg/kg | 100 mg/kg | – | 50% | ILS (P388 [7]): 24%
6 | O=C(O)Cc1c(O)ccc2c(=O)c3ccccc3oc12 | <50% | 500 mg/kg | 500 mg/kg | No activity | – | –
7 | COc1cccc2c(=O)c3cccc(CC(=O)O)c3oc12 | – | 150 mg/kg | 150 mg/kg | – | 50% | ILS (P388 [7]): 42%
8 | O=C(O)Cc1cccc2c(=O)cc(-c3ccccc3)oc12 [MITOFLAXONE] | >90% | 330 mg/kg | 150 mg/kg | No activity | – | Growth delay [8]: 17 days
9 | O=C(O)Cc1cc(O)cc2c(=O)c3ccccc3oc12 | <50% | 750 mg/kg | – | – | – | –
10 | O=C(O)Cc1cccc2c(=O)c3cccc(O)c3oc12 | <50% | 750 mg/kg | 150 mg/kg | – | – | ILS (P388 [9]): No activity
11 | O=C(O)Cc1cccc2c(=O)c3ccccc3oc12 | >90% | 220 mg/kg | 150 mg/kg | – | – | Growth delay [10]: 11 days; ILS (P388 [11]): inactive
12 | O=C(O)Cc1c(Cl)ccc2c(=O)c3ccccc3oc12 | – | 500 mg/kg | 150 mg/kg | No activity | – | Activity [12]: >90%
13 | COc1cccc2oc3c(CC(=O)O)cccc3c(=O)c12 | <50% | 750 mg/kg | 330 mg/kg | No activity | – | –
14 | Cc1cccc2c(=O)c3cccc(CC(=O)O)c3oc12 | >90% | 45 mg/kg | 30 mg/kg | – | – | ILS (P388 [7]): 27%; Growth delay [13]: 13 days
15 | COc1cc(CC(=O)O)c2oc3ccccc3c(=O)c2c1 | – | 750 mg/kg | 225 mg/kg | No activity | 50% | –
16 | O=C(O)Cc1cccc2c(=O)c3cccc(Cl)c3oc12 | >90% | 150 mg/kg | 65 mg/kg | – | – | Growth delay [14]: 5.2 days; ILS (P388 [7]): 34%
17 | Cc1ccc2oc3c(CC(=O)O)cccc3c(=O)c2c1 | – | 500 mg/kg | 500 mg/kg | No activity | 50% | –

Row | SMILES | Activity [1] | Optimal dose [2] | Optimal dose (P388 [3]) | ILS (P388 [4]) | Activity [6] | other results
18 | O=C(O)Cc1ccc(Cl)c2c(=O)c3ccccc3oc12 | >90% | 330 mg/kg | 220 mg/kg | No activity | – | –
19 | O=C(O)Cc1cccc2c(=O)c3ccc(O)cc3oc12 | – | 750 mg/kg | 225 mg/kg | No activity | 50% | –
20 | O=C(O)Cc1ccc(O)c2c(=O)c3ccccc3oc12 | <50% | 750 mg/kg | – | – | – | –
21 | COc1ccc2c(=O)c3ccccc3oc2c1CC(=O)O | <50% | 220 mg/kg | 220 mg/kg | No activity | – | –
22 | O=C(O)Cc1cccc2c(=O)c3c(Cl)cccc3oc12 | – | 750 mg/kg | 330 mg/kg | No activity | 50% | –
23 | COc1ccc(CC(=O)O)c2oc3ccccc3c(=O)c12 | <50% | 500 mg/kg | – | – | – | –
24 | COc1ccc2c(=O)c3cccc(CC(=O)O)c3oc2c1 | – | 150 mg/kg | 65 mg/kg | – | 50% | Growth delay [14]: 0 days; ILS (P388 [7]): 28%
25 | Cc1ccc(CC(=O)O)c2oc3ccccc3c(=O)c12 | – | 150 mg/kg | – | No activity | 50% | Optimal dose (P388 [15]): 100 mg/kg
26 | O=C(O)Cc1cccc2c(=O)c3cc(O)ccc3oc12 | <50% | 750 mg/kg | – | – | – | –
27 | O=c1[nH]cc(F)c(=O)[nH]1 [FLUOROURACIL] | – | – | – | – | – | Growth delay [16]: 12.5 days
28 | O=C(O)Cc1cccc2oc3ccccc3c(=O)c12 | <50% | 500 mg/kg | 500 mg/kg | No activity | – | –
29 | Cc1ccc2c(=O)c3ccccc3oc2c1CC(=O)O | – | 150 mg/kg | 100 mg/kg | – | 50% | ILS (P388 [7]): 26%
30 | COc1ccc2oc3c(CC(=O)O)cccc3c(=O)c2c1 | – | 500 mg/kg | 150 mg/kg | No activity | 50% | –
31 | O=C(O)Cc1ccc2c(=O)c3ccccc3oc2c1 | <50% | 500 mg/kg | 225 mg/kg | No activity | – | –
32 | O=C(O)Cc1cc(Cl)cc2c(=O)c3ccccc3oc12 | – | 330 mg/kg | 150 mg/kg | No activity | 50% | –
33 | O=C(O)Cc1cccc2c(=O)c3ccc(Cl)cc3oc12 | – | 150 mg/kg | 65 mg/kg | No activity | 50% | –
34 | Cc1cc(CC(=O)O)c2oc3ccccc3c(=O)c2c1 | – | 500 mg/kg | 330 mg/kg | No activity | 50% | –
